According to article PMC13022283 (Scientific Reports, 2026):

Legend:
h-NPP1 = biological target: T1, h-NPP1 (Homo sapiens, UniProt P22413); experiment: h-NPP1 activity assay; format: biochemical; conditions: for inhibition at 100 µM: read-out: % Inhibition h-NPP1
T1 sequence (P22413 1-925): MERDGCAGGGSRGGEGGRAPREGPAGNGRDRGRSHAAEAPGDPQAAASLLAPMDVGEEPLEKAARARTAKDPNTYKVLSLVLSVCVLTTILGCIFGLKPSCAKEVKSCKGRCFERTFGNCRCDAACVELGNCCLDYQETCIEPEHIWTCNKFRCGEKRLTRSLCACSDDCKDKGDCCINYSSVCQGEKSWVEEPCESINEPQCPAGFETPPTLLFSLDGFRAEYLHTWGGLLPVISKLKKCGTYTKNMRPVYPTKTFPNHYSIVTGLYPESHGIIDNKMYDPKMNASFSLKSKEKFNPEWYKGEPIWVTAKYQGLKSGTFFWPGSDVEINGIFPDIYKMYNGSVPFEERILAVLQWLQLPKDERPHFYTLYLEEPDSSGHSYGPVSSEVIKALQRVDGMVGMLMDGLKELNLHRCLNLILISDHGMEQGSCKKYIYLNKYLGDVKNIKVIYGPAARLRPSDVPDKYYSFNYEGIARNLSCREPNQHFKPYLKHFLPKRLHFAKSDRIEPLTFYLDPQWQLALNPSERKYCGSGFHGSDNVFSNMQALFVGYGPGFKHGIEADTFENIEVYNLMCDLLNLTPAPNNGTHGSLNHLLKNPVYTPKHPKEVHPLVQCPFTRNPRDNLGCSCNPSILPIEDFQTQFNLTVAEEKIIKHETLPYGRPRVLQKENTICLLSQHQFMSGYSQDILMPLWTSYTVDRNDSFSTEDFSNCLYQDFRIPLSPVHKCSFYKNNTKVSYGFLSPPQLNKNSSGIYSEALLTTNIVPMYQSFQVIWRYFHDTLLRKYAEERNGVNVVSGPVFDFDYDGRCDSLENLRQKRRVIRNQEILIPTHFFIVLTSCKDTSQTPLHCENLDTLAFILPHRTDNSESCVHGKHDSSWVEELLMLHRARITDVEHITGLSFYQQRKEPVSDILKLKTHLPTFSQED

MTT assay = format: cell-based, human; conditions: human, MCF-7 breast cancer cells, MCF-7, 100 μM; for cytotoxicity at 24 h, 100 µM: % Cytotoxicity ± SD; for viability at 24 h, 100 µM: % Viability
h-NTPDase8 = biological target: T2, h-NTPDase8 (Homo sapiens, UniProt Q5MY95); experiment: h-NTPDase activity assay; format: biochemical; conditions: for inhibition at 100 µM: read-out: % Inhibition h-NTPDase8, at 100 µM
T2 sequence (Q5MY95 1-495): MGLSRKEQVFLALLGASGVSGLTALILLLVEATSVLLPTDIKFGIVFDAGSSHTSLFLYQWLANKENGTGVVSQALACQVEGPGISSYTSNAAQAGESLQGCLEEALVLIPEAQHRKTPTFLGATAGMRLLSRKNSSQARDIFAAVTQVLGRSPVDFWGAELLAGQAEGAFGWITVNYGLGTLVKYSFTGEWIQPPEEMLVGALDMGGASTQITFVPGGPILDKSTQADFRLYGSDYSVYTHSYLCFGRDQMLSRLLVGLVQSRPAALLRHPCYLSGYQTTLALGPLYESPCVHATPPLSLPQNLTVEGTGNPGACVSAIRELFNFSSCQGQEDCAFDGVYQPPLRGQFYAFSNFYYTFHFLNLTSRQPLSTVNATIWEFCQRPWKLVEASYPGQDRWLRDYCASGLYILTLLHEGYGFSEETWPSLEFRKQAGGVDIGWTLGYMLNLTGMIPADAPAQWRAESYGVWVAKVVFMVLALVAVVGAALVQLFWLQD

h-NTPDase2 = biological target: T3, h-NTPDase2 (Homo sapiens, UniProt Q9Y5L3); experiment: h-NTPDase activity assay; format: biochemical; conditions: for inhibition at 100 µM: read-out: % Inhibition h-NTPDase2
T3 sequence (Q9Y5L3 1-495): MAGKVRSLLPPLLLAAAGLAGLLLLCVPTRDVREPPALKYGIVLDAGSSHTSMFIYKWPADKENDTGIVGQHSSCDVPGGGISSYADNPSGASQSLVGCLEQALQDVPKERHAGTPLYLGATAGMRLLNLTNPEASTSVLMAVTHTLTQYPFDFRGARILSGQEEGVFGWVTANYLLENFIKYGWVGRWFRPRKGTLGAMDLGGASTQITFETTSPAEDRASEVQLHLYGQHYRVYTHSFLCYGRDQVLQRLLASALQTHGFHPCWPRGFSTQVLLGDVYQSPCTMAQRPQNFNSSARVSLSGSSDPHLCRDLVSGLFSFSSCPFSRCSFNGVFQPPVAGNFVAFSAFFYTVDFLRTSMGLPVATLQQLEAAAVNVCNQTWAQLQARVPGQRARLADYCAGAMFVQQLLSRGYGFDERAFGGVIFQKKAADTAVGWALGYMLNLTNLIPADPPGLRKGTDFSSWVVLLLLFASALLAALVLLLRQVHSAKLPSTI

h-NTPDase3 = biological target: T4, h-NTPDase3 (Homo sapiens, UniProt O75355); experiment: h-NTPDase activity assay; format: biochemical; conditions: for inhibition at 100 µM: read-out: % Inhibition h-NTPDase3
T4 sequence (O75355 1-529): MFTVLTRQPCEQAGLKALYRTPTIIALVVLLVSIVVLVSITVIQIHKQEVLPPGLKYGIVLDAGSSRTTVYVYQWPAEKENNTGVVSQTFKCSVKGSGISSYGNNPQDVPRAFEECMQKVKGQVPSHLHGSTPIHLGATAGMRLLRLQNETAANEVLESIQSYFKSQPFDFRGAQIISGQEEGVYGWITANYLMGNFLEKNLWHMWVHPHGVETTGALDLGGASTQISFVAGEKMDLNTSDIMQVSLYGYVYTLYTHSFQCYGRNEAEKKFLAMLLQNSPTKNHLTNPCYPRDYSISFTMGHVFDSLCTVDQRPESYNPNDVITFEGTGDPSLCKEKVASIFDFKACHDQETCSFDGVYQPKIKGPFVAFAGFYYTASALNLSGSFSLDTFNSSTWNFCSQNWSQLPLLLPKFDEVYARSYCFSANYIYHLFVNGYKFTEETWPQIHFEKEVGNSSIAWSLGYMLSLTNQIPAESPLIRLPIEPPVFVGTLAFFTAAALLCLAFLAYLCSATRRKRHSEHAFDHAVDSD
In short: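 Human NTPDase1, -2, -3 or -8 came from COS-7 cells transfected with plasmids via Lipofectamine, harvested at 44–48 h, sonicated and cleared of nuclei, with protein measured by Bradford. Enzyme per well was 12, 37, 43 or 63 ng respectively. Compound (0.1 mM final) was pre-incubated 10 min at 37 °C in 50 mM Tris–HCl, 5 mM CaCl2, pH 7.4. The reaction was started with ATP (100 µM), run 15 min, and stopped with malachite green; Pi was read at 630 nm.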

Row | Compound | inhibition at 100 µM (h-NPP1) [%] | cytotoxicity at 24 h, 100 µM (MTT assay) [%] | viability at 24 h, 100 µM (MTT assay) [%] | IC50 (h-NTPDase8) [nM] | inhibition at 100 µM (h-NTPDase8) [%] | inhibition at 100 µM (h-NTPDase2) [%] | IC50 (h-NTPDase3) [nM] | inhibition at 100 µM (h-NTPDase3) [%] | IC50 (h-NTPDase2) [nM] | IC50 (h-NPP1) [nM]
1 | O=C(NCc1ccc(F)cc1)c1ccc2ncccc2c1 [Compound 4b, N-(4-fluorobenzyl)quinoline-6-carboxamide] | 44.8 | 25.1 ± 6.08 | 74.9 | 440 ± 80 | 83 | 26.2 | 350 ± 170 | 67.8 | – | –
2 | Cc1ccc(CNC(=O)c2ccc3ncccc3c2)cc1 [Compound 4c, N-(4-methylbenzyl)quinoline-6-carboxamide] | 45.2 | 42.2 ± 0.81 | 57.8 | 990 ± 130 | 70.9 | 68.4 | 670 ± 270 | 78.4 | 6390 ± 1070 | –
3 | O=C(Nc1c(F)cccc1F)c1ccc2ncccc2c1 [Compound 4d, N-(2,6 difluorophenyl)quinoline-6-carboxamide] | 54.5 | 48 ± 12.7 | 52 | – | 33 | 80.1 | 820 ± 70 | 58.4 | 920 ± 170 | 730 ± 90
4 | O=C(Nc1ccc(F)cc1F)c1ccc2ncccc2c1 [Compound 4e, N-(2,4 difluorophenyl)quinoline-6-carboxamide] | 34.6 | 14.6 ± 2.48 | 85.4 | – | 39.5 | 36.4 | – | 40.2 | – | –
5 | O=C(Nc1ccccn1)c1ccc2ncccc2c1 [Compound 4g, N-(pyridin-2-yl)quinoline-6-carboxamide] | 43.7 | 47.4 ± 1.8 | 52.6 | – | 20.4 | 33.9 | 320 ± 50 | 81.7 | – | –
6 | O=C(Nc1ccccc1I)c1ccc2ncccc2c1 [Compound 4h, N-(2-iodophenyl)quinoline-6-carboxamide] | 33.9 | 49.7 ± 2.17 | 50.3 | 3290 ± 360 | 65.6 | 28.3 | 880 ± 290 | 85 | – | –
7 | O=C(Nc1ccc(I)cc1)c1ccc2ncccc2c1 [Compound 4k, N-(4-Iodophenyl)quinoline-6-carboxamide] | 67.7 | 56.9 ± 16.9 | 43 to 45 | – | 27 | 18.6 | – | 38.5 | – | 110 ± 20
8 | Cc1ccc(F)cc1NC(=O)c1ccc2ncccc2c1 [Compound 4l, N-(5-fluoro 2-methylphenyl)quinoline-6-carboxamide] | 29.4 | 39.5 ± 15.5 | 60.5 | – | 26.1 | 41.2 | – | 36.1 | – | –
